From ChEMBL document CHEMBL2163220 (J Med Chem, 2012) come the findings set out here.

Molecules are shown by their SMILES. The source made the active and inactive calls. The rule behind the calls is not given here.

One test has as its system CWR22R. Kind of test: Cytotoxicity against human 22Rv1 cells incubated for 72 hrs by MTT assay. It is filed as functional, cell-based. To be noted: 22Rv1, 72 h. The gist of the method: (§1)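 MTT assay run across a panel of prostate cancer cell lines.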
For orientation: Tetrazolium dyes change colour on reduction, which living cells bring about.

For test [1], the system named is PC-3. In words: Cytotoxicity against human PC3 cells incubated for 72 hrs by MTT assay. Type of test: functional, cell-based. To be noted: PC-3, 72 h. In outline:
as §1

The subject of test [2] is LNCaP. In words: Cytotoxicity against human LNCAP cells incubated for 72 hrs by MTT assay. It is filed as functional, cell-based. In outline: as §1
The nature of test [3]: Cytotoxicity against human C4-2B cells incubated for 72 hrs by MTT assay. Type of test: functional, cell-based. As to conditions: LNCaP C4-2B. In outline: as §1
The target of test [4] is T1, Androgen receptor (Homo sapiens) (UniProt P10275).
T1 sequence (whole entry): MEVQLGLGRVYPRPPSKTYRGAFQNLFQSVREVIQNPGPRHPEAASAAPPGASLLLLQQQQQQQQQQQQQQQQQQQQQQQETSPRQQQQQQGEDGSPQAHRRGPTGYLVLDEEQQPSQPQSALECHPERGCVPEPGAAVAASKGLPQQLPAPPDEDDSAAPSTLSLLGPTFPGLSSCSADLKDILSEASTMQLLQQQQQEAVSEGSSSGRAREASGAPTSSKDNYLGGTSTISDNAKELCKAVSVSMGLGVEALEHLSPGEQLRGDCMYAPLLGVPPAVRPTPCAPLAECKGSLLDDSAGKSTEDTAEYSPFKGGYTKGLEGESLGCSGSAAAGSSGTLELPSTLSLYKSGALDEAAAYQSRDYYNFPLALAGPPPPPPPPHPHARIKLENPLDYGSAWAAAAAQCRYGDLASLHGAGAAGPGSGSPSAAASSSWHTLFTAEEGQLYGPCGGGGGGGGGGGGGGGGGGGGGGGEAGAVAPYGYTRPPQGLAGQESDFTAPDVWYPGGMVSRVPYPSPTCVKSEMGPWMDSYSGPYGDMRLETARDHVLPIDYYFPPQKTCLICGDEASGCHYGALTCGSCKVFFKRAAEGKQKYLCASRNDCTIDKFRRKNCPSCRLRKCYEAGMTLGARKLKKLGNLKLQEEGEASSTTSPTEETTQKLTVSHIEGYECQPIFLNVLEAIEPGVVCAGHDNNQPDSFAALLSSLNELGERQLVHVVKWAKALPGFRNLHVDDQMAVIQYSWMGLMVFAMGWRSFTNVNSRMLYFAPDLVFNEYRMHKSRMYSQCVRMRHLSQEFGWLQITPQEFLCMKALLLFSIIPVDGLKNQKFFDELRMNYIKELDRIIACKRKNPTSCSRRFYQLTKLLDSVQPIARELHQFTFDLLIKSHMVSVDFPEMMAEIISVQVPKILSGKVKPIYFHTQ
Kind of test: Antagonist activity at androgen receptor in human LNCaP cells assessed as increase in Maspin promoter activity by luciferase reporter gene assay. It is filed as functional, cell-based. The gist of the method:
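LNCaP cells carrying a maspin promoter-luciferase reporter were treated with compound and read by luciferase activity, in triplicate.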
(In general: A reporter such as luciferase makes a cellular process visible.)

Test [5] concerns the target T1, Androgen receptor (Homo sapiens). Kind of test: Antagonist activity at androgen receptor in human LNCaP cells assessed as reduction in DHT-induced PSA expression by luciferase reporter gene assay. Type of test: functional, cell-based. In outline: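 LNCaP cells carrying a PSA-luc reporter were treated with compound at 1 and 2.5 μM in the presence of 1 nM DHT. Fold suppression was calculated relative to 1 nM DHT alone. Run in triplicate.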

The target is the same in test [6]. In words: Antagonist activity at androgen receptor in human PC3 cells assessed as increase in Maspin promoter activity at 2.5 uM by luciferase reporter gene assay. Type of test: functional, cell-based. To be noted: PC-3. In outline:
(§2)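 PC-3 cells were transfected with maspin-luc, with or without cotransfected AR. Cells were exposed to DMSO vehicle or compound at 2.5 and 5 μM. Luciferase activity was measured in triplicate.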

Test [7] concerns LNCaP. Kind of test: Reduction in androgen receptor protein expression in human LNCAP cells incubated for 24 hrs by Western blotting. Type of test: functional, cell-based. The gist of the method:
(§3)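 LNCaP cells in complete medium were exposed to DMSO or compound at 1, 2.5 and 5 μM for 24 h. Western blot measured AR, maspin, caspase-3 activation and PARP cleavage, with β-actin as loading control.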
(Immunoblotting shows a protein as a band on a membrane.)

The subject of test [8] is LNCaP. In words: Induction of apoptosis in human LNCAP cells assessed as caspase-3 activation incubated for 24 hrs by Western blotting. It is filed as functional, cell-based. The gist of the method: as §3
Test [9] addresses T1, Androgen receptor (Homo sapiens). Kind of test: Antagonist activity at androgen receptor in human PC3 cells assessed as increase in Maspin promoter activity at 5 uM by luciferase reporter gene assay. It is filed as functional, cell-based. To be noted: PC-3. In outline: as §2
The subject of test [10] is LNCaP. Kind of test: Induction of apoptosis in human LNCAP cells assessed as PARP cleavage activation incubated for 24 hrs by Western blotting. It is filed as functional, cell-based. In outline:
as §3

Test [11] has as its target T1, Androgen receptor (Homo sapiens). In words: Antagonist activity at androgen receptor in human LNCaP cells assessed as increase in Maspin protein expression at 1 to 5 uM incubated for 24 hrs by Western blotting.
For test [12], the system named is PC-3. Kind of test: Effect on in Maspin expression in human PC3 cells deficient in wild type androgen receptor at 2.5 uM by luciferase reporter gene assay. It is filed as functional, cell-based. The gist of the method: as §2
The test system of test [13] is PC-3. Kind of test: Effect on in Maspin expression in human PC3 cells deficient in wild type androgen receptor at 5 uM by luciferase reporter gene assay. It is filed as functional, cell-based. The gist of the method:
as §2

Test [14] relates to PC-3. In words: Antagonist activity at androgen receptor ARv7 mutant lacking ligand binding domain expressed in human PC3 cells assessed as reduction in DHT-induced receptor transactivation at 1 uM by luciferase reporter gene assay. Type of test: cell-based. In outline:
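AR-v7 (lacks LBD), MMTV-Luc and pRL-TK (Renilla) plasmids transiently transfected into PC-3 cells; cells treated with DMSO vehicle, 0.1 nM DHT, or test compound at 1 μM; transactivation read as luciferase activity (relative luciferase units).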

In the case of `Cc1coc2c1C(=O)C(=O)c1c-2ccc2c1COCC2`, the half-maximal inhibitory concentration (IC50) was 1500 nM in the test with CWR22R, 2100 nM in the test with PC-3 [1], 2400 nM in the test on LNCaP [2] and 100 nM in test [3].
`Cc1coc2c1C(=O)C(=O)c1c-2ccc2c1CCCC2`: the IC50 in the test with CWR22R amounted to 13500 nM; in the test with PC-3 [1], 1200 nM; with LNCaP [2], 600 nM; in test [3], 100 nM. Further, the Activity entry in [4] and in test [5] was “Dose-dependent effect” in each case.
Take `Cc1coc2c1C(=O)C(=O)c1c-2ccc2c1CCC(C)C2` (stereo unspecified): the IC50 in the test on CWR22R was more than 20000 nM; with PC-3 [1] it was 2500 nM; with LNCaP [2], 3500 nM; in [3], 700 nM.
For the molecule `Cc1coc2c1C(=O)C(=O)c1c-2ccc2c1CCC2(C)C`, the IC50 in the test with CWR22R is 7500 nM; in the test with PC-3 [1] it was 2400 nM; in the test with LNCaP [2], 1000 nM; in test [3], 400 nM.
Consider `Cc1coc2c1C(=O)C(=O)c1c-2ccc2c1CC(C)(C)CC2`, for which the IC50 in the test on CWR22R came to 3200 nM; with PC-3 [1], 3600 nM; in the test with LNCaP [2] it was 3200 nM; in test [3] it was 1200 nM. Besides, the Activity result in test [4] and in test [5] was “Dose-dependent effect” in each case.
With `Cc1coc2c1C(=O)C(=O)c1c-2ccc2c1CCC(C)(C)C2`, the IC50 with CWR22R worked out at 8800 nM; with PC-3 [1], 900 nM; with LNCaP [2] it was 700 nM; in [3] it was 500 nM. Moreover, the Activity result (in test [4]; in the test on LNCaP [7]; in test [5]; in the test with LNCaP [8]; in the test on LNCaP [10]) was “Dose-dependent effect” each time. Besides, the outcome in test [6], in test [9] and in test [11] was Active. In addition, the result in the test with PC-3 [12] and in the test on PC-3 [13] was inactive.
Take `Cc1coc2c1C(=O)C(=O)c1c-2ccc2c1CCCCC2`: the IC50 is more than 20000 nM with CWR22R, 6300 nM in the test with PC-3 [1], 3600 nM in the test on LNCaP [2] and 1800 nM in test [3].
With `CC(O)(CS(=O)(=O)c1ccc(F)cc1)C(=O)Nc1ccc(C#N)c(C(F)(F)F)c1` (stereo unspecified), the outcome with PC-3 [14] was inactive.
As for `Cc1coc2c1C(=O)C(=O)c1c-2ccc2c1CCCC2C` (stereo unspecified), the IC50 in the test on CWR22R is 11800 nM; with PC-3 [1], 1200 nM; in the test with LNCaP [2] it was 1200 nM; in test [3], 400 nM.
With `Cc1coc2c1C(=O)C(=O)c1c-2ccc2c1CC(C)CC2` (stereo unspecified), the IC50 in the test on CWR22R was 8200 nM; with PC-3 [1], 1900 nM; in the test on LNCaP [2], 1700 nM; in test [3] it was 300 nM.

One may read the IC50 as the midpoint of a concentration-inhibition curve. Low values mean higher potency, high ones lower potency.
